Here are results for seven compounds from ChEMBL document CHEMBL3875169, “Synthesis, in vitro anticancer and antibacterial activities and in silico studies of new 4-substituted 1,2,3-triazole-coumarin hybrids” (Eur J Med Chem, 2016).

The nature of assay [1]: Growth inhibition of human SW620 cells after 72 hrs by MTT assay. The class given is functional, cell-based. The conditions noted are these: SW-620, 72 h. The method in brief: (§1)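 Monolayers in DMEM with 10% FBS, 2 mM L-glutamine and penicillin/streptomycin, 37 °C, 5% CO2; 5000 cells/well seeded day 0. Compounds added as five 10-fold dilutions (0.01–100 µM), DMSO ≤0.1%, for 72 h. MTT absorbance converted to percentage growth (NIH formulas); IC50 by linear regression between bracketing concentrations, highest concentration reported with ">" when not reached. Quadruplicate points, three experiments.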

Assay [2] is described as follows: Growth inhibition of human HeLa cells after 72 hrs by MTT assay. In kind it is functional, cell-based. The method in brief:
as §1
In general terms: Tetrazolium assays rely on reduction of a dye to a coloured formazan, in cell work by metabolically active cells.

The test system of another assay is Pseudomonas aeruginosa. Nature of the assay: Antibacterial activity against Pseudomonas aeruginosa ATCC 27853 after 16 to 20 hrs by broth microdilution method. In kind it is functional. The method in brief:
(§2)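 Broth microdilution per CLSI in cation (Ca2+, Mg2+)-adjusted Mueller-Hinton broth; compounds in serial two-fold dilutions, 256–0.25 µg/mL; direct colony suspension inoculum, final 5 x 10^5 CFU/mL; 35 ± 2 °C, 16–20 h, ambient air. MIC is the lowest concentration completely inhibiting visible growth versus growth control; with trailing, endpoint read at ≥80% growth reduction. E. coli ATCC 25922 and P. aeruginosa ATCC 27853 served as QC.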
Background: Broth dilution looks for growth in wells or tubes with falling amounts of substance.

Assay [3] is described as follows: Growth inhibition of human CFPAC-1 cells after 72 hrs by MTT assay. The conditions noted are these: CFPAC-1, 72 h. The class given is functional, cell-based. The procedure, abridged: as §1
The next assay deals with Enterococcus faecalis. As to the kind of experiment: Antibacterial activity against Enterococcus faecalis after 16 to 20 hrs by broth microdilution method. In kind it is functional. The procedure, abridged:
as §2

Assay [4] can be described thus: Growth inhibition of human WI38 cells after 72 hrs by MTT assay. In kind it is cell-based. Particulars: WI-38, 72 h. The procedure, abridged: as §1
The next assay deals with Staphylococcus aureus. As to the kind of experiment: Antibacterial activity against Staphylococcus aureus ATCC 25923 after 16 to 20 hrs by broth microdilution method. In kind it is functional. The procedure, abridged: as §2
Assay [5] is described as follows: Growth inhibition of human A549 cells after 72 hrs by MTT assay. In kind it is functional, cell-based. The conditions noted are these: A549, 72 h. The method in brief:
as §1

In a further assay the test system is Escherichia coli. As to the kind of experiment: Antibacterial activity against Escherichia coli ATCC 25925 after 16 to 20 hrs by broth microdilution method. In kind it is functional. The conditions noted are these: read-out: MIC=>80. The method in brief: as §2
A further assay relates to Acinetobacter baumannii. As to the kind of experiment: Antibacterial activity against Acinetobacter baumannii ATCC 19606 after 16 to 20 hrs by broth microdilution method. In kind it is functional. The method in brief: as §2
Another assay concerns Klebsiella pneumoniae. As to the kind of experiment: Antibacterial activity against ESBL-producing Klebsiella pneumoniae ATCC 27736 after 16 to 20 hrs by broth microdilution method. The class given is functional. The method in brief:
as §2

A short description of assay [6]: Growth inhibition of human HepG2 cells after 72 hrs by MTT assay. The conditions noted are these: HepG2, 72 h. In kind it is functional, cell-based. The method in brief:
as §1

The next assay deals with A549. As to the kind of experiment: Selectivity index, ratio of IC50 for […] cells to IC50 for human A549 cells. The class given is functional.
The nature of assay [7]: Induction of apoptosis in human HepG2 cells assessed as viable cells at 2 times antiproliferative IC50 after 48 hrs by Annexin-V FITC/propidium iodide staining based fluorescence microscopic method (reference value: 94.2%). In kind it is functional.
The test system of the next assay is HepG2. Nature of the assay: Selectivity index, ratio of IC50 for […] cells to IC50 for human HepG2 cells. In kind it is functional.
The nature of assay [8]: Induction of apoptosis in human HepG2 cells assessed as late apoptotic cells at 2 times antiproliferative IC50 after 48 hrs by Annexin-V FITC/propidium iodide staining based fluorescence microscopic method (reference value: 0%). The class given is functional.
Assay [9] can be described thus: Induction of apoptosis in human HepG2 cells assessed as secondary necrotic cells at 2 times antiproliferative IC50 after 48 hrs by Annexin-V FITC/propidium iodide staining based fluorescence microscopic method (reference value: 5.2%). In kind it is functional.
Assay [10] is described as follows: Induction of apoptosis in human HepG2 cells assessed as early apoptotic cells at 2 times antiproliferative IC50 after 48 hrs by Annexin-V FITC/propidium iodide staining based fluorescence microscopic method (reference value: 0.6%). The class given is functional.

In brackets after ≈: the same amount, converted by molar mass.

For the compound `O=c1cc(Cn2cc(CNS(=O)(=O)c3ccc(F)cc3)nn2)c2ccc(O)cc2o1`, the IC50 was over 100 µM in assay [1]; over 100 µM in [2]; over 100 µM in [3]; 24.9 µM in [4]; 88.5 µM in [5]; 76.7 µM in assay [6]. The MIC80 against Pseudomonas aeruginosa is over 256 µg/mL; in the assay on Enterococcus faecalis, 64 µg/mL (≈ 149 µM); against Staphylococcus aureus, over 256 µg/mL; against Acinetobacter baumannii, over 256 µg/mL; in the assay with Klebsiella pneumoniae it was over 256 µg/mL. Moreover, the minimal inhibitory concentration (MIC) with Escherichia coli was over 256 µg/mL.
As for `CCCC1CCC(c2ccc(-c3cn(Cc4cc(=O)oc5cc(O)ccc45)nn3)cc2)CC1` (stereo not given), the IC50 in [1] was found to be 37.5 µM; in assay [2], 34.3 µM; in [3] it was 52.8 µM; in [4], 7.91 µM; in [5], 41 µM; in assay [6], 30.4 µM. Besides, the MIC80 was over 256 µg/mL with Pseudomonas aeruginosa; 64 µg/mL (≈ 144 µM) against Enterococcus faecalis; over 256 µg/mL with Staphylococcus aureus; over 256 µg/mL against Acinetobacter baumannii; over 256 µg/mL in the assay on Klebsiella pneumoniae. Further, in the assay with Escherichia coli, the MIC was over 256 µg/mL.
Regarding `O=c1cc(Cn2cc(-c3cc(F)cc(F)c3)nn2)c2ccc(O)cc2o1`, the IC50 was 66.7 µM in assay [1]; 27.6 µM in assay [2]; over 100 µM in assay [3]; 21.1 µM in assay [5]; 38.9 µM in assay [6]. In the assay on A549, the “Ratio IC50” value is on record as over 4.
For `CCCCCCCCc1cn(Cc2cc(=O)oc3cc(O)ccc23)nn1`, the IC50 in assay [1] was 50.9 µM; in [2], 35.1 µM; in assay [3], 62.6 µM; in assay [4], 43.4 µM; in [5], 46 µM; in assay [6], 34.2 µM. Further, the MIC80 was over 256 µg/mL in the assay on Pseudomonas aeruginosa; 256 µg/mL (≈ 720 µM) in the assay with Enterococcus faecalis; over 256 µg/mL in the assay on Staphylococcus aureus; over 256 µg/mL in the assay on Acinetobacter baumannii; over 256 µg/mL in the assay with Klebsiella pneumoniae. Also, the MIC in the assay with Escherichia coli is over 256 µg/mL.
In the case of `O=c1cc(Cn2cc(CCc3ccccc3)nn2)c2ccc(O)cc2o1`, the IC50 was 84.4 µM in assay [1]; 35.1 µM in assay [2]; over 100 µM in assay [3]; 24.8 µM in assay [5]; 50.5 µM in [6]. Moreover, the “Ratio IC50” value with A549 was over 4.
Take `O=c1cc(Cn2cc(Cn3ccc4cc(I)ccc43)nn2)c2ccc(O)cc2o1`: the IC50 in assay [1] is 34.3 µM; in [2] it was 14.2 µM; in assay [3] it was 29.9 µM; in [5], 28.6 µM; in assay [6], 8.57 µM. The Activity is on record as 85% in [7], 9.2% in assay [8], 0% in [9] and 5.8% in assay [10]. For the same compound, the “Ratio IC50” value in the assay with HepG2 worked out at 3.
As for `O=c1cc(Cn2cc(CNS(=O)(=O)c3ccc(F)cc3Cl)nn2)c2ccc(O)cc2o1`, the IC50 in assay [1] was over 100 µM; in assay [2], 74.9 µM; in assay [3], over 100 µM; in assay [4] it was 1.45 µM; in assay [5], 91.9 µM; in assay [6] it was 74.8 µM. The MIC80 against Pseudomonas aeruginosa was over 256 µg/mL; against Enterococcus faecalis, 32 µg/mL (≈ 68.8 µM); with Staphylococcus aureus, over 256 µg/mL; against Acinetobacter baumannii it was over 256 µg/mL; in the assay with Klebsiella pneumoniae it was over 256 µg/mL. In the assay with Escherichia coli, the MIC was over 256 µg/mL.

One may read the IC50 as the midpoint of a concentration-inhibition curve. A higher IC50 goes with a need for much substance. A word on the MIC80: it is the lowest concentration that inhibits either 80% of growth or 80% of the strains tested, depending on the study. The MIC is the lowest concentration found to suppress growth.
